# Hits are enriched below; roughly 3.9% of the tested compounds scored in any of these assays.
# tim23-1 inh: growth inhibitors of tim23-1 mutant yeast, primary screen, luminescence, uHTS; S. cerevisiae tim23-1 growth, BacTiter-Glo luminescence, 24 h; inhibition, % at 20 µM; 330,000 tested, 1.3% active;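 active = growth inhibition of the mutant yeast at or above 50%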;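 also: temperature-sensitive mutant grown at 25 °C; plate controls were DMSO-treated mutant yeast for no effect and medium wells lacking yeast for full effect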
# tim10-1 inh: growth inhibitors of tim10-1 mutant yeast, primary screen, luminescence, uHTS; S. cerevisiae tim10-1 ts strain growth, BacTiter-Glo, 24 h; inhibition, % at 20 µM; 330,000 tested, 2.2% active;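 active = inhibition of at least 40%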;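 also: mutant grown at 25 °C; 0% = DMSO wells with yeast and 100% = wells holding no yeast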
# TIM10 inh: growth inhibitors of isogenic TIM10 control yeast, primary screen, counter-screen for tim10-1 yeast inhibitor project, luminescence, uHTS | S. cerevisiae TIM10 strain growth, BacTiter-Glo luminescence, 24 h | inhibition, % at 10 µM | 330,000 tested, 1.4% active | AID 463195, 2010;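 active = inhibition of 40% or more at the single tested concentration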;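 also: wild-type TIM10 isogenic control strain grown at permissive 25 °C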
# UPR XBP1 act: activators of adaptive XBP1 UPR arm, primary screen, cell-based, CHO-XBP1 luciferase reporter, luminescence, uHTS | 330,000 tested, 0.33% active | IRE1-XBP1 UPR activation; percent of tunicamycin response, DMSO as zero | AID 463104, 2010 | activation, % at 20 µM;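 active = versus positive control, 20 µM dose yields 30% or more activation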;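 also: 100% = tunicamycin at 10 µg/mL and 0% = DMSO only wells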
#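 Signal: luciferase luminescence; Assay system: CHO-XBP1 luciferase reporter cells; Amount: one thousand reporter cells per well; Dosing: 20 µM single concentration, DMSO 1%; Benchmarks: high control tunicamycin 10 µg/mL final, low control DMSO vehicle only; Schedule: 6 h compound exposure at 37 °C, 5% CO2; Evaluation: percent activation relative to tunicamycin reference.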
# CHOP UPR activ: activators of apoptotic CHOP UPR arm, primary screen, cell-based, CHO-CHOP luciferase reporter, luminescence, uHTS | UPR activation; percent of tunicamycin response over DMSO baseline | activation, % at 10 µM | 330,000 tested, 0.34% active;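 active = at 10 µM dose, activation of 40% or more, normalized to positive control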;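 also: 100% = tunicamycin at 10 µg/mL and 0% = DMSO alone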
#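 assay system = CHO CHOP reporter cells | amount = 500 CHO-CHOP cells per well | buffer or medium = F12 with 10% FBS | incubation = 16-18 h cell attachment, then 6 h compound exposure, 37 °C | detection = luminescence read with Steady-Glo | read-out = percent activation relative to tunicamycin control | controls = tunicamycin high control, DMSO low control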
# XBP1 UPR conf: IRE1-XBP1 UPR arm activators, confirmation, cell-based, CHO-XBP1 luciferase reporter, luminescence, single concentration | shares compounds with UPR XBP1 act | activation, % at 20 µM | 1,000 tested, 63% active | AID 485299, 2010;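 active = reporter signal at least 30% of the positive control's activation in two or more of four replicate wells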;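 also: plate controls were DMSO negative control for no effect and tunicamycin 10 µg/mL positive control for full effect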
# Numbers without * were called inactive; / = no result shown.
SMILES,tim23-1 inh,tim10-1 inh,TIM10 inh,UPR XBP1 act,CHOP UPR activ,XBP1 UPR conf
CC1CCCCC1NC(=O)c1cccc(S(=O)(=O)N2CCN(Cc3ccccc3)CC2)c1 (configuration not stated),19,29,20,-2,-1,/
O=C(Nc1nc2ccccc2s1)c1cc2c(s1)-c1ccccc1OC2,7,-13,3,134*,24,93*
Cc1ccc(C)c(NC(=O)Cc2nc(CNCC(C)C)cs2)c1,16,-2,9,-2,2,/
COc1ccc(N2C(=O)CC(N3CCN(c4ccc(Cl)cc4)CC3)C2=O)cc1 (configuration not stated),-4,-20,-18,-3,2,/
Cc1ccc2c(c1)C(=O)C(=O)N2Cc1ccc(Cl)cc1,29,26,30,37*,5,30*
C=C1CC[C@H](O)C/C1=C/C=C1\CCC[C@]2(C)[C@@H]([C@H](C)/C=C/[C@H](C)C(C)C)CC[C@@H]12,7,15,10,-7,-5,/
Cc1onc(-c2ccccc2Cl)c1C(=O)NC1CCCCCC1,26,2,10,-2,3,/
O=C(Cc1ccccc1)c1c[nH]c(C(=O)C(Cl)(Cl)Cl)c1,30,-17,-16,39*,7,49*
CC1(C)Cc2nc3oc4c(=O)n(CC(=O)Nc5cccc(Cl)c5)cnc4c3cc2CO1,-5,-11,-9,59*,11,20
O=C(NNc1ccc([N+](=O)[O-])cc1)c1ccccc1Cl,-13,-37,3,-1,0,/
CN1CCN(C(=O)c2cc([N+](=O)[O-])cc([N+](=O)[O-])c2)CC1,10,-5,8,-3,0,/
O=C(Nc1ccc2nn(-c3ccccc3)nc2c1)c1ccc(Br)o1,5,-2,-9,35*,3,5
CC(C)(C)C(=O)NNC(=O)COc1ccc2ccccc2c1Br,17,-6,8,0,2,/
Cc1ccccc1OCc1nc(-c2ccc(NC(=O)c3ccc4c(c3)OCO4)cc2)no1,17,5,2,69*,35,44*
O=C(/C=C/c1ccc(Cl)cc1)NC(=S)Nc1ccc(N2CCOCC2)c(Cl)c1,-21,-6,-22,124*,25,126*
Cn1c(=O)c2c(nc(N3CCCCC3)n2C)n(C)c1=O,13,17,12,52*,-3,0
N#Cc1ccccc1/C=N/Nc1nc(-c2ccccc2)c2cc(Cl)ccc2n1,-12,18,-5,62*,31,102*
Clc1ccc(Cl)c(OCCN2CCCC2)c1,8,5,-10,-4,0,/
O=C(COC(=O)COc1ccccc1F)NCCc1ccc(F)cc1,13,8,4,-3,-1,/
O=C(Cc1nc2ccccc2[nH]1)c1ccc(Cl)cc1,29,15,19,-2,3,/
COc1cccc(/C=N/NC(=O)CSc2cccc3cccnc23)c1,30,-10,-3,32*,27,22
Nn1c(SCC(=O)Nc2nccs2)nnc1-c1cccnc1,9,5,1,2,0,/
CCC(=O)N1c2ccc(S(=O)(=O)NC3CCCCC3)cc2CC1C (configuration not stated),17,12,6,-3,0,/
Cc1ccc(-c2ccnc(-c3ccc(O)cc3)n2)cc1,28,35,34,34*,5,36*
CCOc1ccc2nc(NC3=NC(c4ccc(OC)cc4)CC(=O)N3)nc(C)c2c1 (configuration not stated),7,-6,11,133*,30,167*
SMILES,tim23-1 inh,tim10-1 inh,TIM10 inh,UPR XBP1 act,CHOP UPR activ,XBP1 UPR conf
COc1cc(OC)cc(-n2nnnc2SCC(=O)N2CCCc3ccccc32)c1,36,8,11,-2,0,/
COc1ccc(C(=O)CCC(=O)NC2=NCCS2)cc1,-15,3,-5,0,1,/
CCn1c(/C=C/c2c(C)[nH]c3ccccc23)nc2ccccc2c1=O,3,25,11,216*,32,81*
O=C(Nc1nc2ccc(Cl)cc2s1)c1ccc(N2CCCCC2)c([N+](=O)[O-])c1,-9,12,0,33*,30,83*
COc1ccc(Cl)cc1Nc1nc2ccc(C)cc2n2cnnc12,8,2,12,54*,21,11
N#Cc1ccc(OCC(=O)N2CCCC2=O)cc1,0,-26,4,1,-1,/
O=[N+]([O-])c1ccccc1NC(=S)N/N=C/c1ccc(O)c(O)c1,9,2,-16,37*,21,23
Cc1ccc(C)c(NC(=S)NC(NC(=O)N(C)C)C(Cl)(Cl)Cl)c1 (configuration not stated),17,13,9,-3,-1,/
Cc1cc(C)cc(NC(=O)CCn2ccnc2)c1,5,3,5,1,0,/
COC(=O)c1sccc1NC(=O)c1cc(-c2cccc(C)c2)nc2ccccc12,-6,-3,-3,64*,-1,80*
Cc1cccc(NC(=S)N/N=C/c2ccc(Cl)c([N+](=O)[O-])c2)c1,5,13,-8,3,1,/
COc1ccc(NC(=O)CN(C)CC(=O)N2CC(=O)Nc3ccccc32)cc1,1,7,4,-1,0,/
O=C(CSc1ccccc1)NNC(=O)c1ccccc1O,15,16,15,-4,1,/
CCc1cc2cc3c(cc2nc1SCC(=O)Nc1nccs1)OCO3,-6,3,-24,57*,8,14
CCc1nc(Nc2ccncc2)c2oc3ccccc3c2n1,-2,6,6,0,-1,/
CC1CCc2cc(F)ccc2N1C(=O)CSc1nnc2c(n1)[nH]c1ccc(F)cc12 (configuration not stated),13,23,25,67*,2,51*
O=C(CCl)Nc1ccccc1Sc1ccc(Cl)cc1,10,23,-11,45*,25,7
Cc1cc(NC(=O)COC(=O)c2cc(S(=O)(=O)N(C)C)ccc2Cl)no1,9,24,-2,0,1,/
CCC[C@@H](CN[C@@H](CNC)[C@H](C)CC)NCC1CCC(C(C)(C)C)CC1 (some centres not stated),-26,1,8,51*,33,30*
Cc1ccc(C(C(=O)NCc2ccco2)N(C(=O)CNC(=O)c2cccs2)c2c(C)cc(C)cc2C)cc1 (configuration not stated),18,1,-3,36*,25,32*

# Compound activity: PubChem, Sanford-Burnham Center for Chemical Genomics
